Values belong to the compound of their own block, whether it stands above or below them. Active and inactive are the calls of the source. The calls are words filed in the database; no cut-off is given here.
Experiments:
[1] = Cytotoxicity against […] Hepa1-6 cells assessed as reduction in cell viability measured after 24 to 72 hrs by celltiter-glo luminescent cell viability assay; assay type: toxicity, cell-based; details: time 24-72 hrs
Method in brief: (§1)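 Cells seeded at 2,500 per well for 1-day or 5,000 per well for 3-day exposure. Viability read by CellTiter-Glo luminescence. Staurosporine (56 μM) set as 100% cytotoxicity. Each concentration run in quadruplicate, at least three times. % cytotoxicity plotted and fitted to a sigmoidal dose–response curve. Means and SDs from three independent experiments.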

HepG2 [2] = test: Effect on CAR activity in human HepG2 cells co-expressing luciferase gene under control of CYP3A4 promoter by luciferase reporter assay; assay type: cell-based
[3] = target: T1, PXR (NR1I2) ligand binding domain (Homo sapiens, UniProt O75469); test: Inhibition of BODIPY FL vindoline binding to recombinant human GST-tagged PXR LBD (111 to 434 residues) expressed in baculovirus infected insect cells at 10 uM incubated for 1 mins under shaking condition followed by 60 mins under dark condition by TR-FRET assay relative to control; details: probe BODIPY FL vindoline, time 61 min
T1 sequence (O75469 whole entry): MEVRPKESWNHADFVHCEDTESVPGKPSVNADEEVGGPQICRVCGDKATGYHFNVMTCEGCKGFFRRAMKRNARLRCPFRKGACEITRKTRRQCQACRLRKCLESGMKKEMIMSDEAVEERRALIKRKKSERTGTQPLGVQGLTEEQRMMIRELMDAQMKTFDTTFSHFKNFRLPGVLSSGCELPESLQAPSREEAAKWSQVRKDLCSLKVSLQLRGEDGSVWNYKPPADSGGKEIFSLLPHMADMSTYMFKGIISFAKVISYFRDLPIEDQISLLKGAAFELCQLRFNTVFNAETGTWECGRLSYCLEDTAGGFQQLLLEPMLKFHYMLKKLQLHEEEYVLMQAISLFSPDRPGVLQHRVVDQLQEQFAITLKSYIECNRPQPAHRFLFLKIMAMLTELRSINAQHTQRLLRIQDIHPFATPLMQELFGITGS

HepG2 [4] = test: Cytotoxicity against human HepG2 cells assessed as reduction in cell viability measured after 24 to 72 hrs by celltiter-glo luminescent cell viability assay; assay type: toxicity, cell-based; details: time 24-72 hrs; method in brief: as §1
[5] = target: T2, Nuclear receptor subfamily 1 group I member 2 (Homo sapiens, UniProt O75469); test: Agonist activity at human PXR in human HepG2 cells co-expressing luciferase gene under control of CYP3A4 promoter assessed as transcriptional activation at 30 uM incubated for 24 hrs by luminescence based analysis; assay type: cell-based; details: hepg2, 24 h
T2 sequence (O75469 whole entry): T1 sequence (O75469 whole entry)

PXR (NR1I2) [6] = target: T3, PXR (NR1I2) (Homo sapiens, UniProt O75469); test: Inverse agonist activity at human PXR in human HepG2 cells co-expressing luciferase gene under control of CYP3A4 promoter assessed as inhibition in receptor basal activity at 10 uM incubated for 24 hrs by luminescence based analysis relative to control; assay type: cell-based
T3 sequence (O75469 whole entry): T1 sequence (O75469 whole entry)

[7] = target: T4, Bile acid receptor (Homo sapiens) (UniProt Q96RI1); test: Effect on FXR activity in GeneBLAzer FXR-UAS-bla HEK 293T cells by fluorescence based analysis; assay type: cell-based
T4 sequence (whole entry): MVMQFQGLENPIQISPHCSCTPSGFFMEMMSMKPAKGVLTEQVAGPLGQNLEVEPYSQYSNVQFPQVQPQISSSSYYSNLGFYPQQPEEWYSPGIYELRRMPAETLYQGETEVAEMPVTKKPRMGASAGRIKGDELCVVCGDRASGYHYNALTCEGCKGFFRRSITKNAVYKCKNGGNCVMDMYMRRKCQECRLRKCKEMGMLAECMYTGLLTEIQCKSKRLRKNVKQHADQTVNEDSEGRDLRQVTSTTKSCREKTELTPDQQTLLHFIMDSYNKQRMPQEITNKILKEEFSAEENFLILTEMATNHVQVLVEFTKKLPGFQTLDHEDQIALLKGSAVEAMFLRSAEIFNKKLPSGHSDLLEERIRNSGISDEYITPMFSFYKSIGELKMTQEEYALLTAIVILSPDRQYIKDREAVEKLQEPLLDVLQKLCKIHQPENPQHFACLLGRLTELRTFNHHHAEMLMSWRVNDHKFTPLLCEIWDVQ
Method in brief: (§2)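 Run in agonistic mode (compound alone) or antagonistic mode (compound plus an agonist). Each concentration tested in quadruplicate, at least three times. % activation or % inhibition plotted against concentration, with EC50 or IC50 derived from a sigmoidal dose–response fit.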

[8] = target: T5, Nuclear receptor subfamily 1 group I member 2 (Mus musculus, UniProt O54915); test: Effect on mouse PXR activity by luciferase reporter assay; method in brief: as §2
T5 sequence (O54915 whole entry): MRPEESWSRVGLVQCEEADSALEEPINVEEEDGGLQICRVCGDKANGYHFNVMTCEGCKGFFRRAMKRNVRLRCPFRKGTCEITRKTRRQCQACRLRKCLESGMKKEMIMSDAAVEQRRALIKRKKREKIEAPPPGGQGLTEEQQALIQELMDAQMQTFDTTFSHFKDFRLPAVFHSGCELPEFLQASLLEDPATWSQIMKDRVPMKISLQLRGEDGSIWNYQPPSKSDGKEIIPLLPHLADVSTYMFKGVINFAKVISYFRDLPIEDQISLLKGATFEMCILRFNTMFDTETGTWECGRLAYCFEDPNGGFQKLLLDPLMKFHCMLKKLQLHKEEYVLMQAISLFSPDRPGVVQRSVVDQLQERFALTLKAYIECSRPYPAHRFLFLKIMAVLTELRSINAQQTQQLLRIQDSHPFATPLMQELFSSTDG

[9] = target: T6, Vitamin D3 receptor (Homo sapiens) (UniProt P11473); test: Effect on VDR activity in GeneBLAzer VDR-UAS-bla HEK 293T cells by fluorescence based analysis; assay type: cell-based; method in brief: as §2
T6 sequence (whole entry): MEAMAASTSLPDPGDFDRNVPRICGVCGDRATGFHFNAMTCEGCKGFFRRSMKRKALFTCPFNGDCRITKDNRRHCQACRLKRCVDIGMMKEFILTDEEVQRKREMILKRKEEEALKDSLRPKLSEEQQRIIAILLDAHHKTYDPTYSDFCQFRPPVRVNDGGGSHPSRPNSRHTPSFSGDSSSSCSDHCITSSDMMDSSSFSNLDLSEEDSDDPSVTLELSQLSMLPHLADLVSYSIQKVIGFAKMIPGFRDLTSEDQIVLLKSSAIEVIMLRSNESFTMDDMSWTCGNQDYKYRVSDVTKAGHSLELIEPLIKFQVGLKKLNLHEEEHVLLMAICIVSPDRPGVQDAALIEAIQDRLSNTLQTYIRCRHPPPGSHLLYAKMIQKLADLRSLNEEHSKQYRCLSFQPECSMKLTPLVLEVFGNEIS

HEK-293T = test: Cytotoxicity against HEK293T cells assessed as reduction in cell viability measured after 24 to 72 hrs by celltiter-glo luminescent cell viability assay; assay type: toxicity, cell-based; details: human, time 24-72 hrs; method in brief: as §1
[10] = target: T7, Oxysterols receptor LXR-alpha (Homo sapiens) (UniProt Q13133); test: Effect on LXRalpha activity in GeneBLAzer LXRalpha-UAS-bla HEK 293T cells by fluorescence based analysis; assay type: cell-based; method in brief: as §2
T7 sequence (whole entry): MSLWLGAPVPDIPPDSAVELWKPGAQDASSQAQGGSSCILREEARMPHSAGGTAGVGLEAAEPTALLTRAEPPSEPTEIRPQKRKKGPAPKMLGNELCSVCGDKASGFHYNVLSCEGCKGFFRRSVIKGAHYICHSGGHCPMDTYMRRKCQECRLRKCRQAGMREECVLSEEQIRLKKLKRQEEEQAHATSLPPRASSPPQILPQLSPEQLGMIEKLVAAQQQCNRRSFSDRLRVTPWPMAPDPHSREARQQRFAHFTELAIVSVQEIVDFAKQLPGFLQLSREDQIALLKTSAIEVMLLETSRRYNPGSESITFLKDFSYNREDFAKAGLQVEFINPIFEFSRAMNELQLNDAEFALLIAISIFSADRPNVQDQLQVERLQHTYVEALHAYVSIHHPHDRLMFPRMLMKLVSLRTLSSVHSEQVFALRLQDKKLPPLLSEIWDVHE

HepaRG = test: Cytotoxicity against human HepaRG cells assessed as reduction in cell viability measured after 24 to 72 hrs by celltiter-glo luminescent cell viability assay; assay type: toxicity, cell-based; details: time 24-72 hrs; method in brief: as §1
PXR (NR1I2) [11] = target: T3, PXR (NR1I2); test: Antagonist activity at human PXR in human HepG2 cells co-expressing luciferase gene under control of CYP3A4 promoter assessed as inhibition in rifampicin-induced receptor activation at 10 uM incubated for 24 hrs by luminescence based analysis relative to control; assay type: cell-based
[12] = target: T2, Nuclear receptor subfamily 1 group I member 2; test: Inverse agonist activity at human PXR in human HepG2 cells co-expressing luciferase gene under control of CYP3A4 promoter assessed as inhibition in receptor basal activity at 30 uM incubated for 24 hrs by luminescence based analysis; details: hepg2, 24 h
[13] = target: T2, Nuclear receptor subfamily 1 group I member 2; test: Inhibition of BODIPY FL vindoline binding to recombinant human GST-tagged PXR LBD (111 to 434 residues) expressed in baculovirus infected insect cells incubated for 1 mins under shaking condition followed by 60 mins under dark condition by TR-FRET assay
[14] = target: T2, Nuclear receptor subfamily 1 group I member 2; test: Inverse agonist activity at human PXR in human HepG2 cells co-expressing luciferase gene under control of CYP3A4 promoter assessed as inhibition of receptor basal activity incubated for 24 hrs by luminescence based analysis; assay type: cell-based
[15] = target: T2, Nuclear receptor subfamily 1 group I member 2; test: Agonist activity at human PXR in human HepG2 cells co-expressing luciferase gene under control of CYP3A4 promoter assessed as transcriptional activation incubated for 24 hrs by luminescence based analysis
[16] = target: T2, Nuclear receptor subfamily 1 group I member 2; test: Agonist activity at human PXR in human HepG2 cells co-expressing luciferase gene under control of CYP3A4 promoter assessed as transcriptional activation at 10 uM incubated for 24 hrs by luminescence based analysis relative to control
[17] = target: T2, Nuclear receptor subfamily 1 group I member 2; test: Antagonist activity at human PXR in human HepG2 cells co-expressing luciferase gene under control of CYP3A4 promoter assessed as inhibition in rifampicin-induced receptor activation at 30 uM incubated for 24 hrs by luminescence based analysis; assay type: cell-based; details: hepg2, 24 h

- inhibition at 24 h, 10 µM (PXR (NR1I2) [11]): 110%
- Activity [5]: Not Active
Structure (SMILES): COc1ccc(OC)c(-n2nnc(C(=O)Nc3cc(N(C)C)cc(C(C)(C)C)c3)c2C)c1

- INH [12]: Not Active
- EC50 [15]: 25000 nM
- inhibition (INH) ([13]; human, 1.017 h, time 61 min): Not Active
- activity at 24 h, 10 µM [16]: 33%
- inhibition (INH) [17]: Not Active
Structure (SMILES): COc1ccc(OC)c(-n2nnc(C(=O)Nc3ccccc3)c2C)c1

- inhibition at 24 h, 10 µM (PXR (NR1I2) [11]): 109%
- Activity [5]: Not Active
Structure (SMILES): CNc1cc(NC(=O)c2nnn(-c3cc(OC)ccc3OC)c2C)cc(C(C)(C)C)c1

- INH [12]: Not Active
- EC50 [15]: 2000 nM
- activity at 24 h, 10 µM [16]: 50%
- inhibition (INH) [17]: Not Active
- inhibition at 1.017 h, 10 µM [3]: 65%
Structure (SMILES): COc1ccc(OC)c(-n2nnc(C(=O)Nc3ccc(NC(C)=O)c(C(C)(C)C)c3)c2C)c1

The remaining lines, values behind:

Structure (SMILES): CCC[C@H](C)Oc1ccc(C(C)(C)C)cc1NC(=O)c1nnn(-c2cc(OC)ccc2OC)c1C
- Activity [1]: Non-Toxic
- Activity (HepG2 [2]): inactive
- inhibition at 1.017 h, 10 µM [3]: 87%
- Activity (HepG2 [4]): Non-Toxic
- Activity [5]: Not Active
- inhibition at 24 h, 10 µM (PXR (NR1I2) [6]): 125%
- Activity [7]: inactive
- Activity [8]: Not Active
- Activity [9]: inactive
- Activity (HEK-293T): Non-Toxic
- Activity [10]: inactive
- Activity (HepaRG): Non-Toxic

Structure (SMILES): COc1ccc(OC)c(-n2nnc(C(=O)Nc3cc(B4OC(C)(C)C(C)(C)O4)cc(C(C)(C)C)c3)c2C)c1
- inhibition at 24 h, 10 µM (PXR (NR1I2) [11]): 104%
- inhibition at 1.017 h, 10 µM [3]: 67%
- Activity [5]: Not Active
- inhibition at 24 h, 10 µM (PXR (NR1I2) [6]): 138%

Structure (SMILES): CCC[C@H](C)Oc1ccc(C(C)(C)C)cc1NC(=O)c1nnn(-c2cc(C)ccc2OC)c1C
- INH [12]: Not Active
- IC50 [13]: 4 nM
- Activity [1]: Non-Toxic
- Activity (HepG2 [2]): inactive
- inhibition at 1.017 h, 10 µM [3]: 90%
- Activity (HepG2 [4]): Non-Toxic
- Activity [5]: Not Active
- Activity [7]: inactive
- Activity [8]: Not Active
- Activity [9]: inactive
- Activity (HEK-293T): Non-Toxic
- Activity [10]: inactive
- Activity (HepaRG): Non-Toxic

Structure (SMILES): COc1ccc(OC)c(-n2nnc(C(=O)Nc3cc(C(C)(C)C)ccc3OCCN3CCOCC3)c2C)c1
- inhibition at 1.017 h, 10 µM [3]: 68%
- Activity [5]: Not Active
- inhibition at 24 h, 10 µM (PXR (NR1I2) [6]): 81%
- IC50 [14]: 1400 nM

Structure (SMILES): COc1ccc(OC)c(-n2nnc(C(=O)Nc3cc(C(C)(C)C)ccc3OCCN(C)C)c2C)c1
- inhibition at 1.017 h, 10 µM [3]: 87%
- Activity [5]: Not Active
- IC50 [14]: 1800 nM

Structure (SMILES): CCCCN(CCCC)c1cc(NC(=O)c2nnn(-c3cc(OC)ccc3OC)c2C)cc(C(C)(C)C)c1
- inhibition at 24 h, 10 µM (PXR (NR1I2) [11]): 82%
- Activity [5]: Not Active
